Source: ChEMBL document CHEMBL2384933, “Vitexin inhibits inflammatory pain in mice by targeting TRPV1, oxidative stress, and cytokines” (J Nat Prod, 2013)

Assays:
Set-up in all cases: dose 2.5 mg/kg, route intraperitoneal
Conditions in all cases: in vivo, 168 h
Mus musculus [1] = experiment: Toxicity in Swiss mouse assessed as increase in myeloperoxidase activity in stomach at 2.5 mg/kg, ip for 7 days by spectrophotometric analysis; format: organism-based
Summary of the method: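 Same daily ip dosing for 7 days. Stomach was homogenized in 50 mM K2PO4 pH 6.0 with 0.5% HTAB and spun at 16100g for 2 min. Supernatant was mixed with 50 mM phosphate pH 6.0 containing 0.167 mg/mL o-dianisidine and 0.015% H2O2, then read at 450 nm three times within 1 min. Values came from a neutrophil standard curve, as neutrophils ×10^4/mg tissue.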

Mus musculus [2] = experiment: Hepatotoxicity in Swiss mouse assessed as increase in plasma ALT level at 2.5 mg/kg, ip for 7 days; format: toxicity, organism-based
Summary of the method: (§1)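 Mice dosed ip once daily for 7 days; the vehicle was saline or Tris/HCl buffer pH 8.0, with the vehicle data pooled. Plasma AST and ALT were measured with a diagnostic kit as markers of hepatotoxicity.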

Mus musculus [3] = experiment: Hepatotoxicity in Swiss mouse assessed as increase in plasma AST level at 2.5 mg/kg, ip for 7 days; format: toxicity, organism-based; summary of the method: as §1

Measured: Activity

COc1ccc2c(c1)c(CC(=O)O)c(C)n2C(=O)c1ccc(Cl)cc1 [INDOMETHACIN]
Toxic: all assays above
